Test results published in PubChem BioAssay AID588578 (Sanford-Burnham Center for Chemical Genomics, 2011).
The source made the active and inactive calls.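 The calls were made as follows: active = IC50 at or below 20 µM; inactive = the rest.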

Biological target: Bcl-2-like protein 1 (Homo sapiens) (UniProt Q07817)
Assay: displacement of Bim BH3 peptide from Bcl-XL – biochemical, fluorescence polarization, GST-Bcl-XL, FITC-Bim, selectivity assay for Bcl-B inhibitor project, SAR follow-up (AID 588578)
Method in brief: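 Test system: purified GST-Bcl-XL lacking C-terminal transmembrane region, E. coli-expressed; Medium: HEPES buffer pH 7.5 with Tween-20 and TCEP; Reagent: FITC-Bim probe peptide; Compound: ten doses, twofold serial dilution; Timing: compound-protein preincubation 20 min at 4 °C, tracer 10 min at RT, dark; Measure: IC50 from sigmoidal non-linear dose-response fit.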

Bcl-2-like protein 1 (Homo sapiens), sequence (Q07817 whole entry, looked up): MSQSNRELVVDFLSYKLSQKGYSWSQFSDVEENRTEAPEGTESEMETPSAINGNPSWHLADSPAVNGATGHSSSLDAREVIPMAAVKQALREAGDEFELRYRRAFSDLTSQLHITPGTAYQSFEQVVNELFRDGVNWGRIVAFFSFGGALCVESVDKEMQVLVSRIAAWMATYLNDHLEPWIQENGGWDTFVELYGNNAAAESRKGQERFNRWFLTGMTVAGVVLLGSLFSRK

SMILES | IC50
Cn1c(NCCO)nc2c(c1=O)C1(CCCCC1)Cc1ccccc1-2 | > 20 µM (inactive)
CC1(C)CC(n2c(=S)[nH]c3c(c2=O)C2(CCCC2)Cc2ccccc2-3)CCO1 (stereo not drawn) | > 20 µM (inactive)
O=c1c2c(-c3ccccc3)n3ncnc3nc2ccn1-c1ccccc1 | > 20 µM (inactive)
O=c1[nH]c(CN2CCCC2)nc2c1C1(CCCC1)Cc1ccccc1-2 | > 20 µM (inactive)
O=c1[nH]c(NCCCO)nc2c1C1(CCCCC1)Cc1ccccc1-2 | > 20 µM (inactive)
c1ccc(OCc2nc3c4c(ncn3n2)-c2ccccc2CC42CCCC2)cc1 | > 20 µM (inactive)
O=c1c2c(nc3[nH]ncn13)-c1ccccc1CC21CCCC1 | > 20 µM (inactive)
O=C1CC(c2ccccc2F)c2c(n3ncnc3[nH]c2=O)N1 (stereo not drawn) | > 20 µM (inactive)
O=C1CCCC2=C1C(c1cc(Br)ccc1F)n1ncnc1N2 (stereo not drawn) | > 20 µM (inactive)
O=c1c2c(-c3ccccc3)n3ncnc3nc2ccn1-n1cnnc1 | > 20 µM (inactive)
CC1(C)Cc2ccccc2-c2c1c(=O)n(Cc1ccccc1)c1nncn21 | > 20 µM (inactive)
CC1(C)Cc2ccccc2-c2nc3nn[nH]n3c(=O)c21 | > 20 µM (inactive)
O=c1c2ccccc2nc2n1C1(CCCC1)Cc1ccccc1-2 | > 20 µM (inactive)
O=c1c2c(nc3[nH]ncn13)-c1ccccc1CC21CCCCC1 | > 20 µM (inactive)
O=c1c2ccccc2nc2n1C1(CCCCC1)Cc1ccccc1-2 | > 20 µM (inactive)
O=c1c2c(nc3n1CCS3)-c1ccccc1CC21CCCCC1 | > 20 µM (inactive)
O=c1c2cnc3ncnn3c2ccn1CCc1cnc[nH]1 | > 20 µM (inactive)
Cn1c(=S)[nH]c2c(c1=O)C1(CCCCC1)Cc1ccccc1-2 | > 20 µM (inactive)
O=C1CC(c2ccc(F)cc2)CC2=C1C(c1cccc(Cl)c1)n1ncnc1N2 (stereo not drawn) | > 20 µM (inactive)
Cn1c(=O)c2c(n3cnnc13)-c1ccccc1CC21CCCC1 | > 20 µM (inactive)
CC1CC(=O)C2=C(C1)Nc1ncnn1C2c1cccnc1 (stereo not drawn) | > 20 µM (inactive)
O=c1c2cnc3nc(-c4ccccc4)nn3c2ccn1CCc1cnc[nH]1 | > 20 µM (inactive)
O=c1c2c(n3cnnc3n1C1CCCCC1)-c1ccccc1CC21CCCCC1 | > 20 µM (inactive)
O=c1[nH]c(CN2CCOCC2)nc2c1C1(CCCC1)Cc1ccccc1-2 | > 20 µM (inactive)

Continued, values first:

IC50 | SMILES
> 20 µM (inactive) | Cc1ccc2c(c1)-c1c(c(=O)n(Cc3ccc(F)cc3)c3nnnn13)C1(CCCCC1)C2
> 20 µM (inactive) | COc1ccc2c(c1)-c1c(c(=O)n(Cc3ccccc3)c3nncn13)C(C)(C)C2
> 20 µM (inactive) | COc1ccc2c(c1)-c1c(c(=O)n(Cc3ccc(Cl)cc3)c3nnnn13)C(C)(C)C2
> 20 µM (inactive) | O=c1c2c(n3cnnc3n1Cc1ccccc1)-c1ccccc1CC21CCCC1
> 20 µM (inactive) | COc1ccc2c(c1)-c1c(c(=O)n(Cc3ccc(Cl)cc3)c3nncn13)C1(CCCC1)C2
> 20 µM (inactive) | Cc1ccc2c(c1)-c1c(c(=O)n(Cc3ccc(Cl)cc3)c3nnnn13)C1(CCCCC1)C2
> 20 µM (inactive) | C=C(C)Cn1c(=O)c2c(n3cnnc13)-c1ccccc1CC21CCCC1
> 20 µM (inactive) | COc1ccc(Cn2c(=O)c3c(n4cnnc24)-c2cc(C)ccc2CC3(C)C)cc1
> 20 µM (inactive) | O=c1c2c(n3nnnc3n1-c1ccccc1)-c1ccccc1CC21CCCC1
> 20 µM (inactive) | Cc1ccc2c(c1)-c1c(c(=O)n(Cc3ccccc3)c3nncn13)C(C)(C)C2
> 20 µM (inactive) | COc1ccc2c(c1)-c1c(c(=O)n(Cc3ccc(F)cc3)c3nncn13)C(C)(C)C2
> 20 µM (inactive) | O=c1c2c(n3nnnc3n1Cc1ccccc1)-c1cc(F)ccc1CC21CCCCC1
> 20 µM (inactive) | O=c1c2c(n3cnnc3n1Cc1ccc(Cl)cc1)-c1ccccc1CC21CCCC1
> 20 µM (inactive) | COc1ccc(Cn2c(=O)c3c(n4nnnc24)-c2ccccc2CC32CCCC2)cc1
> 20 µM (inactive) | Cc1ccc2c(c1)-c1c(c(=O)n(Cc3ccccc3)c3nncn13)C1(CCCCC1)C2
> 20 µM (inactive) | O=c1c2c(n3nnnc3n1Cc1ccc(F)cc1)-c1ccccc1CC21CCCC1
> 20 µM (inactive) | Cc1ccc2c(c1)-c1c(c(=O)n(Cc3ccc(Cl)cc3)c3nncn13)C1(CCCCC1)C2

IC50 | SMILES
> 20 µM (inactive) | COc1ccc2c(c1)-c1c(c(=O)n(Cc3ccc(Cl)cc3)c3nnnn13)C1(CCCC1)C2
> 20 µM (inactive) | COc1ccc2c(c1)-c1c(c(=O)n(Cc3ccccc3)c3nnnn13)C(C)(C)C2
> 20 µM (inactive) | COc1ccc(Cn2c(=O)c3c(n4nnnc24)-c2cc(C)ccc2CC3(C)C)cc1
> 20 µM (inactive) | Cc1ccc2c(c1)-c1c(c(=O)n(Cc3ccc(F)cc3)c3nncn13)C1(CCCCC1)C2
> 20 µM (inactive) | COc1ccc2c(c1)-c1c(c(=O)n(Cc3ccc(F)cc3)c3nnnn13)C(C)(C)C2
> 20 µM (inactive) | COc1ccc2c(c1)-c1c(c(=O)n(Cc3ccccc3)c3nnnn13)C1(CCCC1)C2
> 20 µM (inactive) | COc1ccc2c(c1)-c1c(c(=O)n(Cc3ccc(Cl)cc3)c3nncn13)C(C)(C)C2
> 20 µM (inactive) | COc1ccc2c(c1)-c1c(c(=O)n(Cc3ccccc3)c3nncn13)C1(CCCC1)C2
> 20 µM (inactive) | O=c1c2c(n3nnnc3n1Cc1ccccc1)-c1ccccc1CC21CCCC1
> 20 µM (inactive) | O=c1c2c(n3cnnc3n1Cc1ccccc1)-c1ccccc1CC21CCCCC1
> 20 µM (inactive) | O=c1c2c(n3nnnc3n1Cc1ccc(Cl)cc1)-c1ccccc1CC21CCCC1
> 20 µM (inactive) | Cc1ccc2c(c1)-c1c(c(=O)n(Cc3ccccc3)c3nnnn13)C1(CCCCC1)C2
> 20 µM (inactive) | Cc1ccc2c(c1)-c1c(c(=O)n(Cc3ccccc3)c3nnnn13)C(C)(C)C2
> 20 µM (inactive) | O=c1c2c(n3nnnc3n1Cc1ccccc1)-c1ccccc1CC21CCCCC1
> 20 µM (inactive) | C=C(C)Cn1c(=O)c2c(n3nnnc13)-c1ccccc1CC21CCCC1
> 20 µM (inactive) | CC1(C)Cc2ccccc2-c2c1c(=O)n(Cc1ccccc1)c1nnnn21
> 20 µM (inactive) | O=c1c2c(n3nnnc3n1Cc1ccccc1)-c1cc(F)ccc1CC21CCCC1
